Test results published in publication PMC2841013 (Biochemistry, 2010).
Entries after “also recorded” stand apart in the source; their conditions may differ.

Legend:
BZLF1 = assay: Coiled-coil array, BZLF1 self-association; type: binding, Epstein-Barr virus; settings: BZLF1 leucine zipper; probe 1280 nM
CEBPA (C/EBPα) = settings: cited from earlier work
FOS = assay: Coiled-coil array vs FOS; type: binding, human; settings: BZLF1 probe 1280 nM
Method in brief: (§1)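 Leucine-zipper regions of human bZIPs and viral proteins were expressed in E. coli RP3098, purified denaturing via Ni-NTA then reverse-phase HPLC, and printed on aldehyde glass slides. The fluorescently labelled BZLF1 zipper was probed at 1280 nM in phosphate buffer with GdnHCl. Each measurement averaged 8 background-corrected spots and was reported as Sarray or arrayscore, −log(F/Fmax), with F as intensity minus the probe's median signal.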

CEBPA = assay: Coiled-coil array vs CEBPA; type: binding, human; settings: BZLF1; leucine-zipper regions; probe 1280 nM
Method in brief: as §1

[1] = system: 33 representative human bZIPs; assay: Coiled-coil array, panel of human bZIPs; type: binding
JUN = assay: Coiled-coil array vs JUN; type: binding, human; settings: BZLF1 probe 1280 nM
MAFG on MARE DNA = assay: Gel-shift with MAFG on MARE DNA; type: binding, human; settings: MAFG 4 nM, HBZLZ 4, 40, 400, or 4000 nM
MAFB on MARE DNA = assay: Gel-shift with MAFB on MARE DNA; type: binding, human; settings: MAFB 4 nM, HBZLZ 4, 40, 400, or 4000 nM
Q9DGW5 = settings: other: circular dichroism

In the case of “BZLF1: bZIP protein encoded by Epstein-Barr virus (LLQHYREVAAAKSSENDRLRLLLKQM; fluorescently labeled when used as solution probe on the arrays (dye and site not stated); left off: His tag (from the vector pDEST17, modified versions, and the Ni-NTA purification), end not stated,)”, the self-association on array (BZLF1) is listed as “observed to self-associate strongly”, the “interaction with CEBPA” value (CEBPA (C/EBPα)) is listed as “interact with many viral and cellular proteins including the human bZIP CEBPA (C/EBPα)” and the interaction on array (FOS) is listed as “not observed to interact on the arrays”. The interaction on array (CEBPA) was “this pairing was not observed in our array experiments”, the “interaction with human bZIPs on array” value ([1]; BZLF1 leucine zipper, probe concentration 1280 nM, average of 8 spots) was “not to interact with any human bZIP peptides; also recorded: display almost exclusive homo-association” and the interaction on array (JUN) was “not observed to interact on the arrays”.

For “BZLF1CT: BZLF1 construct with the C-terminal extension (LLQHYREVAAAKSSENDRLRLLLKQMCPSLDVDSIIPRTPDVLHEDLLNF; fluorescently labeled when used as solution probe on the arrays (dye and site not stated))”, the “interaction with human bZIPs on array” value ([1]; construct with the C-terminal extension) was “did not interact strongly with any human proteins”.

In the case of “HBZLZ: leucine-zipper-only version of HBZ (DGYTRQLEGEVESLEAERRKLLQEKEDLMGEVNYWQGRLEAMWLQ; fluorescently labeled when used as solution probe on the arrays (dye and site not stated); left off: His tag (from the vector pDEST17, modified versions, and the Ni-NTA purification), end not stated,)”, the “amount of MAFG bound to DNA” value (MAFG on MARE DNA) is reported as “The amount of MAF protein bound to DNA was decreased, though a higher concentration of HBZLZ was required. No additional complex was detected” and the “amount of MAFB bound to DNA” value (MAFB on MARE DNA) is reported as “The amount of MAF protein bound to DNA was decreased, though a higher concentration of HBZLZ was required. No additional complex was detected”.

B1: MEQ bZIP domain (protein)
chain: KQKLERRRKRNRDAARRRRRKQTDYVDKLHEACEELQRANEHLRKEIRDLRTECTSLRVQLACH
In the case of B1, the “Tm (homo-association)” value (Q9DGW5) is reported as “for MEQ was 35.2 °C”.
